Laboratory results: ChEMBL document CHEMBL1135742, “Modification of the structure of a metallopeptide: synthesis and biological evaluation of (111)In-labeled DOTA-conjugated rhenium-cyclized alpha-MSH analogues” (J Med Chem, 2002)

Species on record: Mus musculus
Assay: Uptake Ratio of Tumor/blood (each in % ID/g) in B16/F1 Murine Melanoma-Bearing C57 Mice at 4 h
Type: functional, organism-based
Details: not given
In short: (§1)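 C57 BL/6 female mice (7–8 weeks) carried B16/F1 tumours from 1×10^6 cells given s.c. in the right flank; tumours were ~500 mg at 9–10 days. Each mouse received […] of HPLC-purified, neutralized 111In-DOTA peptide via the tail vein. Mice were killed at 0.5, 2, 4 or 24 h pi. Tissues were weighed and γ-counted, expressed as % ID/g; ratios were tumor/tissue % ID/g.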
Substance DOTA-ReCCEHdFRWCRPV-NH2 has an Uptake ratio of 254.

Species on record: Mus musculus
Assay: Uptake Ratio of Tumor/muscle (each in % ID/g) in B16/F1 Murine Melanoma-Bearing C57 Mice at 4 h
Type: functional, organism-based
Details: Muscle tissue
In short: (§2)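 Female C57 BL/6 mice, 7–8 weeks old, carried subcutaneous right-flank B16/F1 tumors from 1×10^6 cells and were used 9–10 days later at ~500 mg tumor weight. Each received […] of HPLC-purified, pH-neutralized ¹¹¹In-DOTA peptide by tail vein. Tumor and organs were excised at the stated time, weighed and γ-counted. Each tissue was taken as % ID/g, and tumor/normal-tissue ratios were formed from these values.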
DOTA-ReCCEHdFRWCRPV-NH2 was tested, and the Uptake ratio was 193.

Species on record: Mus musculus
Assay: Uptake Ratio of Tumor/liver (each in % ID/g) in B16/F1 Murine Melanoma-Bearing C57 Mice at 4 h
Type: functional, organism-based
Details: not given
In short: as §1
Substance DOTA-ReCCEHdFRWCRPV-NH2 has an Uptake ratio of 60.2.

Species on record: Mus musculus
Assay: Uptake Ratio of Tumor/lungs (each in % ID/g) in B16/F1 Murine Melanoma-Bearing C57 Mice at 24 h
Type: functional, organism-based
Details: not given
In short: as §2
With DOTA-ReCCEHdFRWCRPV-NH2 the Uptake ratio was 43.7.

Species on record: Mus musculus
Assay: Radioactivity uptake in the pancreas was expressed as a percentage of the injected radioactive dose per gram of tissue (% ID/g) in B16/F1 Murine Melanoma-Bearing C57 Mice at 2 h
Type: functional, organism-based
Details: not given
In short: as §1
Work on DOTA-ReCCEHdFRWCRPV-NH2 yielded an ID/g of 0.08%.

Species on record: Mus musculus
Assay: Radioactivity uptake in the blood was expressed as a percentage of the injected radioactive dose per gram of tissue (% ID/g) in B16/F1 Murine Melanoma-Bearing C57 Mice at 0.5 h
Type: functional, organism-based
Details: not given
In short: as §1
DOTA-ReCCEHdFRWCRPV-NH2 showed an ID/g of 1.7%.

Species on record: Mus musculus
Assay: Uptake Ratio of Tumor/blood (each in % ID/g) in B16/F1 Murine Melanoma-Bearing C57 Mice at 0.5 h
Type: functional, organism-based
Details: not given
In short: as §1
Substance DOTA-ReCCEHdFRWCRPV-NH2 has an Uptake ratio of 9.7.

Species on record: Mus musculus
Assay: Radioactivity uptake in the liver was expressed as a percentage of the injected radioactive dose per gram of tissue (% ID/g) in B16/F1 Murine Melanoma-Bearing C57 Mice at 24 h
Type: functional, organism-based
Details: not given
In short: as §1
DOTA-ReCCEHdFRWCRPV-NH2 gave an ID/g of 0.32%.

Species on record: Mus musculus
Assay: Uptake Ratio of Tumor/blood (each in % ID/g) in B16/F1 Murine Melanoma-Bearing C57 Mice at 24 h
Type: functional, organism-based
Details: not given
In short: as §1
Substance DOTA-ReCCEHdFRWCRPV-NH2 has an Uptake ratio of 95.

Species on record: Mus musculus
Assay: Uptake Ratio of Tumor/lungs (each in % ID/g) in B16/F1 Murine Melanoma-Bearing C57 Mice at 4 h
Type: functional, organism-based
Details: not given
In short: as §2
Substance DOTA-ReCCEHdFRWCRPV-NH2 has an Uptake ratio of 122.

Species on record: Mus musculus
Assay: Radioactivity uptake in the liver was expressed as a percentage of the injected radioactive dose per gram of tissue (% ID/g) in B16/F1 Murine Melanoma-Bearing C57 Mice at 0.5 h
Type: functional, organism-based
Details: not given
In short: as §1
Work on DOTA-ReCCEHdFRWCRPV-NH2 yielded an ID/g of 0.66%.

Species on record: Mus musculus
Assay: Uptake Ratio of Tumor/kidneys (each in % ID/g) in B16/F1 Murine Melanoma-Bearing C57 Mice at 0.5 h
Type: functional, organism-based
Details: Kidney
In short: as §1
For DOTA-ReCCEHdFRWCRPV-NH2, the Uptake ratio was 1.8.

Species on record: Mus musculus
Assay: Radioactivity uptake in the kidneys was expressed as a percentage of the injected radioactive dose per gram of tissue (% ID/g) in B16/F1 Murine Melanoma-Bearing C57 Mice at 0.5 h
Type: functional, organism-based
Details: Kidney
In short: as §1
DOTA-ReCCEHdFRWCRPV-NH2 was tested, and the ID/g was 9.31%.

Species on record: Mus musculus
Assay: Radioactivity uptake in the liver was expressed as a percentage of the injected radioactive dose per gram of tissue (% ID/g) in B16/F1 Murine Melanoma-Bearing C57 Mice at 4 h
Type: functional, organism-based
Details: not given
In short: as §1
For DOTA-ReCCEHdFRWCRPV-NH2, the ID/g was 0.3%.

Species on record: Mus musculus
Assay: Uptake Ratio of Tumor/kidneys (each in % ID/g) in B16/F1 Murine Melanoma-Bearing C57 Mice at 24 h
Type: functional, organism-based
Details: Kidney
In short: as §1
DOTA-ReCCEHdFRWCRPV-NH2 showed an Uptake ratio of 1.5.

Species on record: Mus musculus
Assay: Radioactivity uptake in the heart was expressed as a percentage of the injected radioactive dose per gram of tissue (% ID/g) in B16/F1 Murine Melanoma-Bearing C57 Mice at 4 h
Type: functional, organism-based
Details: not given
In short: as §1
Work on DOTA-ReCCEHdFRWCRPV-NH2 yielded an ID/g of 0.054%.

Species on record: Mus musculus
Assay: Uptake Ratio of Tumor/kidneys (each in % ID/g) in B16/F1 Murine Melanoma-Bearing C57 Mice at 4 h
Type: functional, organism-based
Details: Kidney
In short: as §1
With DOTA-ReCCEHdFRWCRPV-NH2 the Uptake ratio was 2.5.

Species on record: Mus musculus
Assay: Radioactivity uptake in the lungs was expressed as a percentage of the injected radioactive dose per gram of tissue (% ID/g) in B16/F1 Murine Melanoma-Bearing C57 Mice at 2 h
Type: functional, organism-based
Details: Lung
In short: as §1
DOTA-ReCCEHdFRWCRPV-NH2 was tested, and the ID/g was 0.3%.

Species on record: Mus musculus
Assay: Uptake Ratio of Tumor/muscle (each in % ID/g) in B16/F1 Murine Melanoma-Bearing C57 Mice at 24 h
Type: functional, organism-based
Details: Muscle tissue
In short: as §2
Substance DOTA-ReCCEHdFRWCRPV-NH2 has an Uptake ratio of 42.2.

Species on record: Mus musculus
Assay: Uptake Ratio of Tumor/kidneys (each in % ID/g) in B16/F1 Murine Melanoma-Bearing C57 Mice at 2 h
Type: functional, organism-based
Details: Kidney
In short: as §1
DOTA-ReCCEHdFRWCRPV-NH2 gave an Uptake ratio of 2.

Species on record: Mus musculus
Assay: Radioactivity uptake in the blood was expressed as a percentage of the injected radioactive dose per gram of tissue (% ID/g) in B16/F1 Murine Melanoma-Bearing C57 Mice at 2 h
Type: functional, organism-based
Details: not given
In short: as §1
DOTA-ReCCEHdFRWCRPV-NH2 was tested, and the ID/g was 0.21%.

Species on record: Mus musculus
Assay: Radioactivity uptake in the heart was expressed as a percentage of the injected radioactive dose per gram of tissue (% ID/g) in B16/F1 Murine Melanoma-Bearing C57 Mice at 0.5 h
Type: functional, organism-based
Details: not given
In short: as §1
With DOTA-ReCCEHdFRWCRPV-NH2 the ID/g was 0.76%.

Species on record: Mus musculus
Assay: Uptake Ratio of Tumor/liver (each in % ID/g) in B16/F1 Murine Melanoma-Bearing C57 Mice at 0.5 h
Type: functional, organism-based
Details: not given
In short: as §1
With DOTA-ReCCEHdFRWCRPV-NH2 the Uptake ratio was 25.2.

Species on record: Mus musculus
Assay: Uptake Ratio of Tumor/blood (each in % ID/g) in B16/F1 Murine Melanoma-Bearing C57 Mice at 2 h
Type: functional, organism-based
Details: not given
In short: as §1
In the case of DOTA-ReCCEHdFRWCRPV-NH2, the Uptake ratio is reported as 93.7.

Species on record: Mus musculus
Assay: Radioactivity uptake in the spleen was expressed as a percentage of the injected radioactive dose per gram of tissue (% ID/g) in B16/F1 Murine Melanoma-Bearing C57 Mice at 0.5 h
Type: functional, organism-based
Details: not given
In short: as §1
For DOTA-ReCCEHdFRWCRPV-NH2, the ID/g was 0.78%.

Species on record: Mus musculus
Assay: Uptake Ratio of Tumor/liver (each in % ID/g) in B16/F1 Murine Melanoma-Bearing C57 Mice at 24 h
Type: functional, organism-based
Details: not given
In short: as §1
DOTA-ReCCEHdFRWCRPV-NH2 showed an Uptake ratio of 25.6.

Species on record: Mus musculus
Assay: Radioactivity uptake in the muscle was expressed as a percentage of the injected radioactive dose per gram of tissue (% ID/g) in B16/F1 Murine Melanoma-Bearing C57 Mice at 4 h
Type: functional, organism-based
Details: not given
In short: as §1
Substance DOTA-ReCCEHdFRWCRPV-NH2 has an ID/g of 0.086%.

Species on record: Mus musculus
Assay: Uptake Ratio of Tumor/muscle (each in % ID/g) in B16/F1 Murine Melanoma-Bearing C57 Mice at 0.5 h
Type: functional, organism-based
Details: Muscle tissue
In short: as §2
In the case of DOTA-ReCCEHdFRWCRPV-NH2, the Uptake ratio is reported as 47.4.

Species on record: Mus musculus
Assay: Radioactivity uptake in the pancreas was expressed as a percentage of the injected radioactive dose per gram of tissue (% ID/g) in B16/F1 Murine Melanoma-Bearing C57 Mice at 0.5 h
Type: functional, organism-based
Details: not given
In short: as §1
In the case of DOTA-ReCCEHdFRWCRPV-NH2, the ID/g is reported as 0.41%.

Species on record: Mus musculus
Assay: Radioactivity uptake in the muscle was expressed as a percentage of the injected radioactive dose per gram of tissue (% ID/g) in B16/F1 Murine Melanoma-Bearing C57 Mice at 2 h
Type: functional, organism-based
Details: not given
In short: as §1
DOTA-ReCCEHdFRWCRPV-NH2 showed an ID/g of 0.03%.

Species on record: Mus musculus
Assay: Radioactivity uptake in the lungs was expressed as a percentage of the injected radioactive dose per gram of tissue (% ID/g) in B16/F1 Murine Melanoma-Bearing C57 Mice at 0.5 h
Type: functional, organism-based
Details: Lung
In short: as §1
Substance DOTA-ReCCEHdFRWCRPV-NH2 has an ID/g of 1.66%.

Species on record: Mus musculus
Assay: Radioactivity uptake in the heart was expressed as a percentage of the injected radioactive dose per gram of tissue (% ID/g) in B16/F1 Murine Melanoma-Bearing C57 Mice at 24 h
Type: functional, organism-based
Details: not given
In short: as §1
In the case of DOTA-ReCCEHdFRWCRPV-NH2, the ID/g is reported as 0.36%.

Species on record: Mus musculus
Assay: Radioactivity uptake in the muscle was expressed as a percentage of the injected radioactive dose per gram of tissue (% ID/g) in B16/F1 Murine Melanoma-Bearing C57 Mice at 24 h
Type: functional, organism-based
Details: not given
In short: as §1
With DOTA-ReCCEHdFRWCRPV-NH2 the ID/g was 0.14%.

Species on record: Mus musculus
Assay: Radioactivity uptake in the lungs was expressed as a percentage of the injected radioactive dose per gram of tissue (% ID/g) in B16/F1 Murine Melanoma-Bearing C57 Mice at 24 h
Type: functional, organism-based
Details: Lung
In short: as §1
DOTA-ReCCEHdFRWCRPV-NH2 was tested, and the ID/g was 0.24%.
